Measured values published in ChEMBL document CHEMBL1153361, “Synthesis and in vitro characterization of radioiodinatable benzodiazepines selective for type 1 and type 2 cholecystokinin receptors” (J Med Chem, 2009).
The source made the active and inactive calls. The rule behind the calls is not given here.

Tests used:
[1] = molecular target: T1, Gastrin/cholecystokinin type B receptor (Homo sapiens) (UniProt P32239); test: Agonist activity at human CCK2 receptor expressed in CHO cells assessed as stimulation of intracellular calcium response; assay type: functional, cell-based
T1 sequence (whole entry): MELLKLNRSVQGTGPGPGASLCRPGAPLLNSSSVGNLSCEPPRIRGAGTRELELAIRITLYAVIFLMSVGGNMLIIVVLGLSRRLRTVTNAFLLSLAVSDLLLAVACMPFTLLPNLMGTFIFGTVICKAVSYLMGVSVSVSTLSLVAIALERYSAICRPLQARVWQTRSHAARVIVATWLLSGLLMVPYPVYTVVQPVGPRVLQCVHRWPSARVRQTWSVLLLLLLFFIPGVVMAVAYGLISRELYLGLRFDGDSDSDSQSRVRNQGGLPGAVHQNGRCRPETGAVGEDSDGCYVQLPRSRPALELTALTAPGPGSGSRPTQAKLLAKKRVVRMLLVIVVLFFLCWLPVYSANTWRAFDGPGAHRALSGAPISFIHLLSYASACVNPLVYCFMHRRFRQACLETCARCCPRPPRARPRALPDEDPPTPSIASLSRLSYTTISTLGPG
Procedure, shortened: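 CHO cells stably expressing human receptor, detached non-enzymatically, loaded with 5 μM Fura-2 AM for 30 min at 37 °C in serum-free Ham's F12. About 2 million cells per measurement were stimulated with test ligand (10 pM to 10 μM) at 37 °C. Fluorescence was read with excitation at 340/380 nm and emission at 520 nm over 300 s. Three independent experiments.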

[2] = molecular target: T1, Gastrin/cholecystokinin type B receptor (Homo sapiens); test: Binding affinity to CCK2 receptor in human gastrointestinal stromal tumor in presence of CCK1 antagonist L364718; settings: tested as the 125I-labelled form
[3] = molecular target: T1, Gastrin/cholecystokinin type B receptor (Homo sapiens); test: Induction of receptor internalization in YFP-tagged human CCK2 receptor expressed in CHO cells at 100 nM after 90 mins; assay type: cell-based
Procedure, shortened: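 CHO cells stably expressing YFP-tagged receptor, grown ≥48 h on coverslips, bound with 100 nM ligand at 4 °C for 90 min in PBS with 0.08 mM CaCl2 and 0.1 mM MgCl2. After washing, cells were warmed to 37 °C for varying times, fixed in 2% paraformaldehyde, and imaged by confocal microscopy for surface versus internal YFP (ex 488, em >505 nm).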

[4] = molecular target: T1, Gastrin/cholecystokinin type B receptor (Homo sapiens); test: Displacement of [125I]CCK from CCK2 receptor in human medullary thyroid carcinoma assessed as binding density per mg of tissue by autoradiography; settings: tested as the 125I-labelled form
[5] = molecular target: T1, Gastrin/cholecystokinin type B receptor (Homo sapiens); test: Displacement of [125I]CCK from CCK2 receptor in human muscular layer of gall bladder assessed as binding density per mg of tissue by autoradiography; assay type: tissue-based; settings: tested as the 125I-labelled form
[6] = molecular target: T1, Gastrin/cholecystokinin type B receptor (Homo sapiens); test: Binding affinity to CCK2 receptor in human gastrointestinal stromal tumor in presence of (R)-1-(3-iodophenyl)-3-(1-methyl-2-oxo-5-phenyl-2,3-dihydro-1Hbenzo[e][1,4]diazepin-3-yl)urea; settings: tested as the 125I-labelled form
[7] = molecular target: T1, Gastrin/cholecystokinin type B receptor (Homo sapiens); test: (§1) Displacement of [125I](R)-1-(3-iodophenyl)-3-(1-methyl-2-oxo-5-phenyl-2,3-dihydro-1Hbenzo[e][1,4]diazepin-3-yl)urea from human CCK2 receptor expressed in CHO cells by gamma spectrometry; assay type: cell-based; settings: tested as the 125I-labelled form
Procedure, shortened: (§2)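 Homologous competition in membranes (5–10 µg protein) from CHO cells expressing human receptor. 10 pM radioligand (about 20,000 cpm) plus cold ligand 0–1 µM in KRH with 0.2% BSA and 0.01% soybean trypsin inhibitor, 1 h at room temperature. Filtration, gamma counting. Ki fitted by LIGAND nonlinear least squares. Duplicate/triplicate, ≥3 independent experiments.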

[8] = molecular target: T1, Gastrin/cholecystokinin type B receptor (Homo sapiens); test: Antagonist activity at human CCK2 receptor expressed in CHO cells assessed as inhibition of CCK8-stimulated intracellular calcium response preincubated for 100 seconds before CCK8 challenge; assay type: functional, cell-based
Procedure, shortened: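 Fura-2 AM-loaded (5 μM, 30 min, 37 °C) CHO cells stably expressing human receptor, about 2 million per measurement. Cells were pre-incubated 100 s with increasing ligand concentrations, then stimulated with CCK-8 (final 10^-9 M) at 37 °C. Ratiometric read-out with excitation at 340/380 nm and emission at 520 nm, collected over 300 s. Means of 3 independent experiments.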

[9] = molecular target: T1, Gastrin/cholecystokinin type B receptor (Homo sapiens); test: Binding affinity to CCK2 receptor in human gastrointestinal stromal tumor in presence of CCK8; settings: tested as the 125I-labelled form
[10] = molecular target: T2, Gastrin/cholecystokinin type B receptor (Homo sapiens, UniProt P32239); test: Binding affinity to human CCK2 receptor expressed in CHO cell membrane by saturation binding assay; assay type: cell membranes
T2 sequence (P32239 whole entry): T1 sequence (whole entry)
Procedure, shortened: (§3)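 Membranes (5–10 µg protein) from CHO cells stably expressing human CCK1 or CCK2 receptor, incubated with increasing radioligand in KRH pH 7.4 with 0.2% BSA and 0.01% soybean trypsin inhibitor, 1 h at room temperature. Nonspecific binding taken with 1 µM cold homolog. Filtration, gamma counting. Kd and Bmax fitted in LIGAND.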

[11] = molecular target: T2, Gastrin/cholecystokinin type B receptor; test: as §1; assay type: cell-based; procedure, shortened: as §2
[12] = molecular target: T3, Cholecystokinin receptor type A (Homo sapiens, UniProt P32238); test: biochemical
T3 sequence (P32238 whole entry): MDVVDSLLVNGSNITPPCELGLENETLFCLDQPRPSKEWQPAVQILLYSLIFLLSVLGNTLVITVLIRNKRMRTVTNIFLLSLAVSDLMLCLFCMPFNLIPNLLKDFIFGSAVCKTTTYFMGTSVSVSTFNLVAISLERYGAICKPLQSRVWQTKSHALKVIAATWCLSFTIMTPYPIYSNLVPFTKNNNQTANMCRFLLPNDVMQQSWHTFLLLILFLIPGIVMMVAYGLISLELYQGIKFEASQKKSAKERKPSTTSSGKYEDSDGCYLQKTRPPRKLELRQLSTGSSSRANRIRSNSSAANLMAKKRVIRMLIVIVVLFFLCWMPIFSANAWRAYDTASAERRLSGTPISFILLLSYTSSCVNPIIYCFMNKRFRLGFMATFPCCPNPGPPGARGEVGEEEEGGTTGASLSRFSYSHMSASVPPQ

[13] = molecular target: T3, Cholecystokinin receptor type A; test: Binding affinity to human CCK1 receptor expressed in CHO cell membrane by saturation binding assay; assay type: cell membranes; procedure, shortened: as §3

CN1C(=O)[C@H](NC(=O)Nc2cccc(I)c2)N=C(c2ccccc2)c2ccccc21
Activity [1]: inactive
Activity [2]: inactive
Activity [3]: Active
Activity (disintegrations/minute) [4]: 602
Activity (disintegrations/minute) [5]: 970
Activity [6]: inactive
Activity [7]: Dose-dependent effect
Activity [8]: Dose-dependent effect
Activity [9]: inactive

CN1C(=O)[C@H](NC(=O)Nc2cccc([125I])c2)N=C(c2ccccc2)c2ccccc21
Kd [10]: 2.95 nM
Ki [11]: 537 nM
Ki [12]: 3.72 nM

CN1C(=O)[C@@H](NC(=O)Nc2cccc([125I])c2)N=C(c2ccccc2)c2ccccc21
Ki [11]: 1 nM
Ki [12]: 174 nM
Kd [13]: 1.15 nM

CN1C(=O)[C@@H](NC(=O)Nc2cccc(I)c2)N=C(c2ccccc2)c2ccccc21
Activity [1]: inactive
Activity [7]: Dose-dependent effect
Activity [8]: Dose-dependent effect
